ChEMBL document CHEMBL1144602, “Synthesis and in vitro binding studies of substituted piperidine naphthamides. Part I: Influence of the substitution on the basic nitrogen and the position of the amide on the affinity for D2L, D4.2, and 5-HT2A receptors” (Bioorg Med Chem Lett, 2007)
pKi: −log10 of the molar value.

Key:
[1] = molecular target: 5-hydroxytryptamine receptor 2A (Rattus norvegicus) (UniProt P14842); test: Displacement of [3H]ketanserin from rat cloned 5HT2A receptor at 1 uM
D(2) dopamine receptor [2] = molecular target: T1, D(2) dopamine receptor (Homo sapiens, UniProt P14416); test: Displacement of [3H]spiperone from human cloned dopamine D2L receptor at 1 uM
T1 sequence (P14416 whole entry): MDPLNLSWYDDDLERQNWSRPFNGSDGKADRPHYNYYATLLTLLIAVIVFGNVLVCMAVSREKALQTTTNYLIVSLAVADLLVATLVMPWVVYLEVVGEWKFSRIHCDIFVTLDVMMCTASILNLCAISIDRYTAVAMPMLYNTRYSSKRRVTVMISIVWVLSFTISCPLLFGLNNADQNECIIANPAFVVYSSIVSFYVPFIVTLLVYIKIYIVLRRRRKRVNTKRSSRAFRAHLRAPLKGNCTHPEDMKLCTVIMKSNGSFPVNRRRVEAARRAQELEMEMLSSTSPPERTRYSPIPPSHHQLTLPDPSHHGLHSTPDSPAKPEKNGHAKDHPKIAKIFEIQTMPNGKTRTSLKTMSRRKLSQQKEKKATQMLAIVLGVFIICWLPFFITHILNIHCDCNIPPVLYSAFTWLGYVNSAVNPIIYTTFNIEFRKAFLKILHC
Outline: (§1)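 Single-point screen at 1 µM, reported as percent inhibition of radioligand binding: [3H]ketanserin at native rat 5-HT2A, [3H]nemonapride at human D4.2, [3H]spiperone at human D2L.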

D(4) dopamine receptor = molecular target: T2, D(4) dopamine receptor (Homo sapiens, UniProt P21917); test: Displacement of [3H]nemonapride from human cloned dopamine D4.2 receptor
T2 sequence (P21917 whole entry): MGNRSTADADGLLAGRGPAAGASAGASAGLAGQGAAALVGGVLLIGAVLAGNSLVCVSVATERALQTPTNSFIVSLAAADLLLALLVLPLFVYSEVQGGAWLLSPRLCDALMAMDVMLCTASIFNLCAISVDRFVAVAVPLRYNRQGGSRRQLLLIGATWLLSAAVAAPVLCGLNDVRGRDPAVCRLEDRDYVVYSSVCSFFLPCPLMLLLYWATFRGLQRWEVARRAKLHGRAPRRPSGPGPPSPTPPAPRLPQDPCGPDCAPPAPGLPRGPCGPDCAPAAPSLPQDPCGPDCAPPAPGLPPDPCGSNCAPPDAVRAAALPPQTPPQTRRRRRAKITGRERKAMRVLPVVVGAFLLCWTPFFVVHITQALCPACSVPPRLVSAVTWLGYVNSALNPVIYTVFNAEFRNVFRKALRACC
Outline: (§2)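 Radioligands were [3H]ketanserin for native rat 5-HT2A, [3H]nemonapride for cloned human D4.2 and [3H]spiperone for cloned human D2L. Ki was determined only for compounds giving >50% inhibition in a 1 µM screen. Values are mean ± SD, n ≥ 2 unless noted.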

[3] = molecular target: T3, D(4) dopamine receptor (Homo sapiens) (UniProt P21917); test: Displacement of [3H]nemonapride from human cloned dopamine D4.2 receptor at 1 uM; outline: as §1
T3 sequence (whole entry): T2 sequence (P21917 whole entry)

D(2) dopamine receptor [4] = molecular target: T1, D(2) dopamine receptor; test: Displacement of [3H]spiperone from human cloned dopamine D2L receptor; outline: as §2

5-hydroxytryptamine receptor 2A (Rattus norvegicus), sequence (P14842 whole entry): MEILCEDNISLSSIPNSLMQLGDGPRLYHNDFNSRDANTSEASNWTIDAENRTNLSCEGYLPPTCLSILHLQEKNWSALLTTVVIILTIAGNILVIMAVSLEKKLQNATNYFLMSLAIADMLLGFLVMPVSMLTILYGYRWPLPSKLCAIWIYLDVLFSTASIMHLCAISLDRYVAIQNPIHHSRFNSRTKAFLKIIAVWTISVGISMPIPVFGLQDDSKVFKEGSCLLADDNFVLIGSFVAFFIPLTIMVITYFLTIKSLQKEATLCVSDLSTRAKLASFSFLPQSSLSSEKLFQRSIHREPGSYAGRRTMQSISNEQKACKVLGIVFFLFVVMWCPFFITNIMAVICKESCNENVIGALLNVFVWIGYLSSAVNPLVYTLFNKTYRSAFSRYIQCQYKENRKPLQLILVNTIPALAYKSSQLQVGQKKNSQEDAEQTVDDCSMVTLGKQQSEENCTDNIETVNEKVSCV

| SMILES | Activity [1] [%] | Activity (D(2) dopamine receptor [2]) [%] | pKi (D(4) dopamine receptor) | Activity [3] [%] | pKi (D(2) dopamine receptor [4]) |
| --- | --- | --- | --- | --- | --- |
| O=C(c1ccc2ccccc2c1)N1CCC(NCCc2ccccc2)CC1 | 50 | 0 | 6.68 |  |  |
| O=C(c1cccc2ccccc12)N1CCC(NCCCc2ccccc2)CC1 | 35 | 0 |  | 52 |  |
| O=C(NC1CCN(CC[C@H](O)c2ccccc2)CC1)c1cccc2ccccc12 |  | 0 |  | 45 |  |
| O=C(c1ccc2ccccc2c1)N1CCC(NCCCc2ccccc2)CC1 | 41 | 0 | 6.65 |  |  |
| O=C(c1ccc2ccccc2c1)N1CCC(NCc2ccccc2)CC1 | 8 | 0 | 6.78 |  |  |
| O=C(NC1CCN(Cc2ccccc2)CC1)c1cccc2ccccc12 |  |  | 6.79 |  | < 6.00 |
| O=C(NC1CCN(CCCCc2ccccc2)CC1)c1cccc2ccccc12 |  | 18 | 6.44 |  |  |
| O=C(NC1CCN(CCCc2ccccc2)CC1)c1ccc2ccccc2c1 |  | 13 | 7.20 |  |  |
| O=C(c1cccc2ccccc12)N1CCC(NCc2ccccc2)CC1 | 10 | 0 |  | 1 |  |
| CC(c1ccccc1)N1CCC(NC(=O)c2cccc3ccccc23)CC1 (centres undefined) |  | 11 |  | 21 |  |
| O=C(NC1CCN(Cc2ccccc2)CC1)c1ccc2ccccc2c1 |  |  | 7.96 |  | < 6.00 |
| O=C(NC1CCN(CCCc2ccccc2)CC1)c1cccc2ccccc12 |  | 9 | 7.15 |  |  |
| O=C(c1ccc2ccccc2c1)N1CCC(NCC[C@H](O)c2ccccc2)CC1 |  |  |  | 49 |  |
| CC(c1ccccc1)N1CCC(NC(=O)c2ccc3ccccc3c2)CC1 (centres undefined) |  |  | 7.54 |  |  |
| O=C(NC1CCN(CCc2ccccc2)CC1)c1ccc2ccccc2c1 |  | 7 | 6.86 |  |  |
| O=C(NC1CCN(CCc2ccccc2)CC1)c1cccc2ccccc12 |  | 3 | 6.64 |  |  |
| O=C(c1cccc2ccccc12)N1CCC(NCCc2ccccc2)CC1 |  | 0 |  | 16 |  |
| O=C(NC1CCN(CCCCc2ccccc2)CC1)c1ccc2ccccc2c1 |  | 22 | 6.55 |  |  |
